Values after ≈ are worked out from the molar mass of the structure shown. Active and inactive are the calls of the source. The rule behind the calls is not given here.
Key:
Staphylococcus aureus [1] = test: Antimicrobial activity against stationary-phase methicillin-sensitive Staphylococcus aureus ATCC 29213 grown on nutrient-depleted CAMHB medium assessed as membrane permeability after 30 mins by propidium iodide staining-based fluorescence spectrophotometry; format: functional, organism-based
Staphylococcus aureus [2] = test: Bactericidal activity against stationary-phase methicillin-sensitive Staphylococcus aureus ATCC 29213 assessed as log reduction in bacterial count at 4 ug/ml within 2 hrs by time kill analysis; format: functional
Staphylococcus aureus [3] = test: Antimicrobial activity against vancomycin-resistant Staphylococcus aureus isolate VRS5 planktonic cells by broth microdilution method; format: functional
Procedure, shortened: (§1)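 Planktonic MIC read in the MBEC system against cells shed from 24-h peg biofilms (grown in tryptic soy broth, 37°C, 150 rpm), after 24-h exposure to serially diluted drug in CAMHB without polysorbate 80. Ranges come from ≥3 independent experiments.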

Staphylococcus aureus [4] = test: Bactericidal activity against stationary-phase methicillin-resistant Staphylococcus aureus ATCC 33591 grown on nutrient-depleted CAMHB medium assessed as reduction in bacterial count at 0.5 ug/ml after 24 hrs by time kill analysis; format: functional
Procedure, shortened: (§2)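 Overnight stationary-phase cultures inoculated at ~10^7 CFU/ml into strain-matched spent CAMHB (pH 7.0, filter-sterilized). Oritavancin was kept at 0.002% polysorbate 80; daptomycin wells had 50 μg/ml CaCl2. Incubation at 37°C, 225 rpm. Samples were charcoal-quenched (25 mg/ml) before plating; points are means of duplicates. Bactericidal means ≥3-log drop at 24 h versus inoculum. ≥3 repeats.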

Staphylococcus aureus [5] = test: Bactericidal activity against exponential-phase methicillin-sensitive Staphylococcus aureus ATCC 29213 grown on nutrient-depleted CAMHB medium at 0.5 ug/ml after 24 hrs by time kill analysis; format: functional, organism-based
Staphylococcus aureus [6] = test: Bactericidal activity against methicillin-sensitive Staphylococcus aureus assessed as log reduction in bacterial load within 15 to 120 mins; format: functional
Staphylococcus aureus [7] = test: Bactericidal activity against stationary-phase vancomycin-resistant Staphylococcus aureus isolate VRS5 after 24 hrs by time kill analysis; format: functional, organism-based; procedure, shortened: as §2
Staphylococcus aureus [8] = test: Antimicrobial activity against stationary-phase methicillin-sensitive Staphylococcus aureus ATCC 29213 grown on nutrient-depleted CAMHB medium assessed as membrane depolarization after 30 mins using DiSC3(5) dye based fluorescence spectrophotometry; format: functional, organism-based
Staphylococcus aureus [9] = test: Bactericidal activity against stationary-phase methicillin-sensitive Staphylococcus aureus ATCC 29213 assessed as log reduction in bacterial count at 16 ug/ml within 2 hrs by time kill analysis; format: functional
Procedure, shortened: (§3)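 Short (2-h) time-kill of ATCC 29213 at OD600 0.005 (~10^6 CFU/ml) in 10 mM HEPES-Cl pH 7.5 with 50 μg/ml CaCl2. Exponential cells had 5 mM glucose and stationary cells none. Oritavancin was tested without polysorbate 80; viable counts were taken by serial dilution plating. Three repeats; one shown.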

Staphylococcus aureus [10] = test: Bactericidal activity against exponential-phase methicillin-sensitive Staphylococcus aureus ATCC 29213 grown on nutrient-depleted CAMHB medium at 16 ug/ml after 24 hrs by time kill analysis; format: functional, organism-based
Staphylococcus aureus [11] = test: Antimicrobial activity against methicillin-resistant Staphylococcus aureus ATCC 33591 planktonic cells by broth microdilution method; format: functional; procedure, shortened: as §1
Staphylococcus aureus [12] = test: Bactericidal activity against stationary-phase vancomycin-resistant Staphylococcus aureus isolate VRS5 grown on nutrient-depleted CAMHB medium assessed as log reduction in bacterial count at 4 ug/ml after 24 hrs by time kill analysis
Staphylococcus aureus [13] = test: Antimicrobial activity against exponential-phase methicillin-sensitive Staphylococcus aureus ATCC 29213 grown on nutrient-depleted CAMHB medium assessed as membrane permeability after 30 mins by propidium iodide staining-based fluorescence spectrophotometry; format: functional, organism-based
Staphylococcus aureus [14] = test: Antimicrobial activity against methicillin-sensitive Staphylococcus aureus ATCC 29213 assessed as inhibition of bacterial biofilm formation after 1 hr by serial dilution method; format: functional
Staphylococcus aureus [15] = test: Inhibition of cell division in stationary-phase methicillin-resistant Staphylococcus aureus ATCC 43300 assessed as absence of appearance of septal midline at 1 ug/ml by transmission electron microscopy; format: functional, organism-based
Procedure, shortened: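 Stationary-phase MRSA ATCC 43300 (5 × 10^7 CFU/ml) exposed for 3 h in nutrient-depleted CAMHB. Cells were fixed in 2.5% glutaraldehyde, post-fixed in 2% osmium tetroxide and en bloc stained with uranyl acetate. Samples were ethanol-dehydrated, embedded in LR White, thin-sectioned, and stained with uranyl acetate/lead citrate. Septa were viewed by TEM at 100 kV.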

Staphylococcus aureus [16] = test: Antimicrobial activity against exponential-phase methicillin-sensitive Staphylococcus aureus ATCC 29213 grown on nutrient-depleted CAMHB medium assessed as membrane depolarization after 30 mins using DiSC3(5) dye based fluorescence spectrophotometry; format: functional, organism-based
Staphylococcus aureus [17] = test: Bactericidal activity against stationary-phase methicillin-resistant Staphylococcus aureus ATCC 33591 grown on nutrient-depleted CAMHB medium after 24 hrs by time kill analysis; format: functional, organism-based; procedure, shortened: as §2
Staphylococcus aureus [18] = test: Bactericidal activity against exponential-phase methicillin-sensitive Staphylococcus aureus ATCC 29213 assessed as log reduction in bacterial count at 16 ug/ml within 15 mins by time kill analysis; format: functional; procedure, shortened: as §3
Homo sapiens = test: fCmin in human at 200 […]; format: ADME, organism-based; conditions: in vivo
Staphylococcus aureus [19] = test: Antimicrobial activity against 4.6 X 10^6 CFU/peg methicillin-susceptible Staphylococcus aureus ATCC 29213 planktonic cells by broth microdilution method
Staphylococcus aureus [20] = test: Antimicrobial activity against methicillin-resistant Staphylococcus aureus ATCC 33591 assessed as inhibition of biofilm formation after 24 hrs by serial dilution method; format: functional
Procedure, shortened: (§4)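 24-h biofilms grown on MBEC peg lids from 10^7 CFU/ml inocula in tryptic soy broth at 37°C, 150 rpm. After a saline wash, pegs were exposed for 24 h to serially diluted drug in CAMHB with no polysorbate 80. Pegs were washed, sonicated 5 min into CAMHB recovery plates and incubated 24 h; MBEC is the lowest sterilizing concentration. Ranges come from ≥3 independent experiments.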

Staphylococcus aureus [21] = test: Bactericidal activity against exponential-phase methicillin-sensitive Staphylococcus aureus ATCC 29213 assessed as log reduction in bacterial count at 4 ug/ml within 2 hrs by time kill analysis; format: functional
Staphylococcus aureus [22] = test: Antimicrobial activity against methicillin-sensitive Staphylococcus aureus ATCC 29213 planktonic cells by broth microdilution method; format: functional; procedure, shortened: as §1
Staphylococcus aureus [23] = test: Antimicrobial activity against 4.6 X 10^6 CFU/peg methicillin-susceptible Staphylococcus aureus ATCC 29213 assessed as inhibition of biofilm formation after 24 hrs by serial dilution method
Staphylococcus aureus [24] = test: Bactericidal activity against stationary-phase methicillin-sensitive Staphylococcus aureus ATCC 29213 grown on nutrient-depleted CAMHB medium assessed as log reduction in bacterial count at 0.5 ug/ml after 24 hrs by time kill analysis; format: functional
Staphylococcus aureus [25] = test: Antimicrobial activity against methicillin-sensitive Staphylococcus aureus ATCC 29213 assessed as inhibition of biofilm formation after 24 hrs by serial dilution method; format: functional; procedure, shortened: as §4
Staphylococcus aureus [26] = test: Bactericidal activity against exponential-phase methicillin-sensitive Staphylococcus aureus ATCC 29213 grown on nutrient-depleted CAMHB medium at 4 ug/ml after 24 hrs by time kill analysis; format: functional, organism-based

CN[C@H](CC(C)C)C(=O)N[C@H]1C(=O)N[C@@H](CC(N)=O)C(=O)N[C@H]2C(=O)N[C@H]3C(=O)N[C@H](C(=O)N[C@H](C(=O)O)c4cc(O)cc(O)c4-c4cc3ccc4O)[C@H](O[C@H]3C[C@](C)(N)[C@@H](O)[C@H](C)O3)c3ccc(c(Cl)c3)Oc3cc2cc(c3O[C@@H]2O[C@H](CO)[C@@H](O)[C@H](O)[C@H]2O[C@H]2C[C@](C)(NCc3ccc(-c4ccc(Cl)cc4)cc3)[C@@H](O)[C@H](C)O2)Oc2ccc(cc2Cl)[C@H]1O [ORITAVANCIN]
Activity (Staphylococcus aureus [1]): Dose-dependent effect | FC (Staphylococcus aureus [2]): 0.9 | MIC (Staphylococcus aureus [3]): 2 µg/mL (≈ 1.12 µM) | fold change (FC) (Staphylococcus aureus [4]): 0.4 | Activity (Staphylococcus aureus [5]): Active | FC (Staphylococcus aureus [6]): >=3 | Activity (Staphylococcus aureus [7]): Dose-dependent effect | Activity (Staphylococcus aureus [8]): Dose-dependent effect | FC (Staphylococcus aureus [9]): 1.5 | Activity (Staphylococcus aureus [10]): Active | MIC (Staphylococcus aureus [11]): 0.5 µg/mL (≈ 0.279 µM) | FC (Staphylococcus aureus [12]): 2.2 | Activity (Staphylococcus aureus [13]): Dose-dependent effect | MBEC (Staphylococcus aureus [14]): 4 µg/mL | inhibition (Staphylococcus aureus [15]): Active | Activity (Staphylococcus aureus [16]): Dose-dependent effect | Activity (Staphylococcus aureus [17]): Dose-dependent effect | FC (Staphylococcus aureus [18]): 3.2 | fCmin (Homo sapiens): 0.5 µg/mL | MIC (Staphylococcus aureus [19]): 4 µg/mL (≈ 2.23 µM) | MBEC (Staphylococcus aureus [20]): 0.5 µg/mL | FC (Staphylococcus aureus [21]): 2.9 | MIC (Staphylococcus aureus [22]): 2 µg/mL (≈ 1.12 µM) | MBEC (Staphylococcus aureus [23]): 8 µg/mL | FC (Staphylococcus aureus [24]): 2.9 | MBEC (Staphylococcus aureus [25]): 2 µg/mL | Activity (Staphylococcus aureus [26]): Active
